Test results reported in ChEMBL document CHEMBL4813921, “Optimization of WZ4003 as NUAK inhibitors against human colorectal cancer” (Eur J Med Chem, 2021).
Active and inactive are the calls of the source. The rule behind the calls is not given here.

Experiments:
[1] = target: T1, NUAK family SNF1-like kinase 1 (Homo sapiens) (UniProt O60285); experiment: Inhibition of NUAK1 (unknown origin) at 10 uM using CHKtide as substrate in presence of ATP measured after 60 mins by ADP-Glo assay
T1 sequence (whole entry): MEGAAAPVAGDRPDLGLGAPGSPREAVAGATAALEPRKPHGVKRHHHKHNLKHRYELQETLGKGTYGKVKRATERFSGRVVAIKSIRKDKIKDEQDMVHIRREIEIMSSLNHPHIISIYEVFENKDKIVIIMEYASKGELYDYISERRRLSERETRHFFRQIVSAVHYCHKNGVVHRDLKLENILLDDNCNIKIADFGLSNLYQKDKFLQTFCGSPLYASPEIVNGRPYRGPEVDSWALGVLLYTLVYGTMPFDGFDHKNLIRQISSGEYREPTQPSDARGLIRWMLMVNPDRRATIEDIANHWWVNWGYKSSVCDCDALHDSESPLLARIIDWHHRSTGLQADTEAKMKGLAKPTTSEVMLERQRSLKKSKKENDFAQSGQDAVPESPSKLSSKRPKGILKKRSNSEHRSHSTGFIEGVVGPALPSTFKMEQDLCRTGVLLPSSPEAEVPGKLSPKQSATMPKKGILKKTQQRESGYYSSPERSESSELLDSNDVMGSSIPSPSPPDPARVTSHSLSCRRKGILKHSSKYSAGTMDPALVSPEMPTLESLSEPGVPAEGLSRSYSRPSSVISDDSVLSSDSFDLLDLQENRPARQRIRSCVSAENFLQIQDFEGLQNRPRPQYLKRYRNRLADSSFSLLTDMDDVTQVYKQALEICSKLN

[2] = system: U2OS; experiment: Antiproliferative activity against human U2OS cells assessed as reduction in cell viability at 10 uM measured after 1 to 5 days by MTT assay; type: functional; conditions: time 1-5 day
Summary of the method: (§1)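 MTT viability read daily over 1–5 days of exposure to 10 μM compound; mean ± SD, n = 3.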

[3] = target: T2, NUAK family SNF1-like kinase 2 (Homo sapiens) (UniProt Q9H093); experiment: Inhibition of NUAK2 (unknown origin) at 10 uM using CHKtide as substrate in presence of ATP measured after 60 mins by ADP-Glo assay
T2 sequence (whole entry): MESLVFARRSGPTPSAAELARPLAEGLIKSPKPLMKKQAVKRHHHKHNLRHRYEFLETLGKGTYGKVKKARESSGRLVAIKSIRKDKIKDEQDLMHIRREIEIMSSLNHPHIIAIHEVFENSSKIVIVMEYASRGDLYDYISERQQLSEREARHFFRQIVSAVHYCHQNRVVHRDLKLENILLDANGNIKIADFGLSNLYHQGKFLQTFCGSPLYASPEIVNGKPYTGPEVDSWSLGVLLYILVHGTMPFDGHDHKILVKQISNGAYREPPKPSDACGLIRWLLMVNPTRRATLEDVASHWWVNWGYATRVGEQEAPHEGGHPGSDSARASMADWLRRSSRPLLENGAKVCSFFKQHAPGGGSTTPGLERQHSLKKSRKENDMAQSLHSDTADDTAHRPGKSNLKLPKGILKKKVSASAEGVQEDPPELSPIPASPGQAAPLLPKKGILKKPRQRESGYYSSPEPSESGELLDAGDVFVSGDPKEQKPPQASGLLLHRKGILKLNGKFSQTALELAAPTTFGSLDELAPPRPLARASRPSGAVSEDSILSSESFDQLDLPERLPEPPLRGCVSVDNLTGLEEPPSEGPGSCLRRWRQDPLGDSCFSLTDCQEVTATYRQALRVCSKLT

[4] = system: SW480; experiment: Induction of apoptosis in human SW480 cells assessed as early apoptotic cells at 10 uM measured after 48 hrs by Annexin V-FITC/PI staining based flow cytometry method (reference value: 2.6%); type: functional
[5] = system: HCT-116; experiment: Induction of apoptosis in human HCT-116 cells assessed as early apoptotic cells at 10 uM measured after 48 hrs by Annexin V-FITC/PI staining based flow cytometry method (reference value: 0.8%); type: functional
[6] = system: U2OS; experiment: Induction of apoptosis in human U2OS cells assessed as early apoptotic cells at 10 uM measured after 48 hrs by Annexin V-FITC/PI staining based flow cytometry method (reference value: 2.8%); type: functional
[7] = system: U2OS; experiment: Induction of apoptosis in human U2OS cells assessed as late apoptotic cells at 10 uM measured after 48 hrs by Annexin V-FITC/PI staining based flow cytometry method (reference value: 1.3%); type: functional
[8] = system: HCT-116; experiment: Induction of apoptosis in human HCT-116 cells assessed as late apoptotic cells at 10 uM measured after 48 hrs by Annexin V-FITC/PI staining based flow cytometry method (reference value: 1.6%); type: functional
[9] = system: HCT-116; experiment: Induction of apoptosis in human HCT-116 cells assessed as viable cells at 10 uM measured after 48 hrs by Annexin V-FITC/PI staining based flow cytometry method (reference value: 95.4%); type: functional; conditions: read-out: Activity
[10] = system: HCT-116; experiment: Antiproliferative activity against human HCT-116 cells at 2.5 to 10 uM measured after 48 hrs by EdU staining based assay; type: functional, cell-based; conditions: dose 2.5-10 µM
Summary of the method: (§2)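 Cells exposed to a range of compound concentrations for 48 h, then EdU click-chemistry staining with DAPI counterstain. Confocal high-content imaging; DAPI-positive nuclei counted as total and EdU-positive as proliferating.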

[11] = system: U2OS; experiment: Induction of apoptosis in human U2OS cells assessed as viable cells at 10 uM measured after 48 hrs by Annexin V-FITC/PI staining based flow cytometry method (reference value: 95.5%); type: functional; conditions: read-out: Activity
[12] = system: U2OS; experiment: Antiproliferative activity against human U2OS cells at 2.5 to 10 uM measured after 48 hrs by EdU staining based assay; type: functional, cell-based; conditions: dose 2.5-10 µM; summary of the method: as §2
[13] = system: HCT-116; experiment: Induction of apoptosis in human HCT-116 cells assessed as necrotic cells at 10 uM measured after 48 hrs by Annexin V-FITC/PI staining based flow cytometry method (reference value: 2.2%); type: functional
[14] = system: SW480; experiment: Induction of apoptosis in human SW480 cells assessed as viable cells at 10 uM measured after 48 hrs by Annexin V-FITC/PI staining based flow cytometry method (reference value: 93.2%); type: functional; conditions: read-out: Activity
[15] = system: U2OS; experiment: Induction of apoptosis in human U2OS cells assessed as necrotic cells at 10 uM measured after 48 hrs by Annexin V-FITC/PI staining based flow cytometry method (reference value: 0.4%); type: functional
[16] = system: SW480; experiment: Antiproliferative activity against human SW480 cells at 2.5 to 10 uM measured after 48 hrs by EdU staining based assay; type: functional, cell-based; conditions: dose 2.5-10 µM; summary of the method: as §2
[17] = system: SW480; experiment: Induction of apoptosis in human SW480 cells assessed as late apoptotic cells at 10 uM measured after 48 hrs by Annexin V-FITC/PI staining based flow cytometry method (reference value: 2.8%); type: functional
[18] = system: HCT-116; experiment: Antiproliferative activity against human HCT-116 cells assessed as reduction in cell viability at 10 uM measured after 1 to 5 days by MTT assay relative to control; type: functional, cell-based; conditions: time 1-5 day; summary of the method: as §1
[19] = system: SW480; experiment: Induction of apoptosis in human SW480 cells assessed as necrotic cells at 10 uM measured after 48 hrs by Annexin V-FITC/PI staining based flow cytometry method (reference value: 1.4%); type: functional
[20] = system: SW480; experiment: Antiproliferative activity against human SW480 cells assessed as reduction in cell viability at 10 uM measured after 1 to 5 days by MTT assay relative to control; type: functional, cell-based; conditions: time 1-5 day; summary of the method: as §1

Row | inhibition [1] | inhibition [3] | SMILES | inhibition at 10 µM [2] [%] | further results
1 | 13.9% | inactive | CCC(=O)Nc1cccc(Oc2nc(Nc3ccc(N4CCCCC4)cc3OC)ncc2Cl)c1 | 12.9 | 
2 | inactive | inactive | CCC(=O)Nc1cccc(Oc2nc(Nc3ccc(N4CCCC4)cc3)ncc2Cl)c1 | 38.5 | 
3 | 80.6% | 15% | CCC(=O)Nc1cccc(Oc2nc(Nc3ccc(N(C)C)cc3OC)ncc2Cl)c1 | 4.83 | 
4 | 70.9% | 43.5% | CCC(=O)Nc1cccc(Oc2nc(Nc3ccc(N4CCOCC4)cc3)ncc2Cl)c1 | 61.3 | 
5 | 65.6% | 8.45% | CCC(=O)Nc1cccc(Oc2nc(Nc3ccc(N4CCOCC4)cc3OC)ncc2Cl)c1 | 9.7 | 
6 | 9.3% | inactive | CCCN(CCC)c1ccc(Nc2ncc(Cl)c(Oc3cccc(NC(=O)CC)c3)n2)cc1 | 23.9 | 

Further lines, the compound ahead of its results:

Row | SMILES | inhibition [1] | inhibition [3] | inhibition at 10 µM [2] [%] | further results
7 | CCC(=O)Nc1cccc(Oc2nc(Nc3ccc(N4CCCCC4)cc3)ncc2Cl)c1 | 86% | 72.3% | 48.4 | 
8 | CCC(=O)Nc1cccc(Oc2nc(Nc3ccc(N4CCN(C)CC4)cc3OC)ncc2Cl)c1 | 85.8% | 84.8% | 47.3 | Activity [4]: 2%; Activity [5]: 2.9%; Activity [6]: 6.2%; Activity [7]: 2.6%; Activity [8]: 13.7%; viability at 10 µM [9]: 80.2%; Activity [10]: Active; viability at 10 µM [11]: 90.8%; Activity [12]: Active; Activity [13]: 3.2%; viability at 10 µM [14]: 94.5%; Activity [15]: 0.4%; Activity [16]: Active; Activity [17]: 2.7%; Activity [18]: Active; Activity [19]: 0.8%; Activity [20]: Active
9 | CCC(=O)Nc1cccc(Oc2nc(Nc3ccc(N(C)C)cc3)ncc2Cl)c1 | 72.6% | 31.7% | 60.3 | 
10 | CCC(=O)Nc1cccc(Oc2nc(Nc3ccc(N4CCC(OC)CC4)cc3OC)ncc2Cl)c1 | 5.08% | inactive | 10.8 | 
11 | CCC(=O)Nc1cccc(Oc2nc(Nc3ccc(N(CC)CC)cc3)ncc2Cl)c1 | 54.4% | 21.2% | 38.8 | 
12 | CCCN(CCC)c1ccc(Nc2ncc(Cl)c(Oc3cccc(NC(=O)CC)c3)n2)c(OC)c1 | inactive | inactive | 33.8 | 
13 | CCC(=O)Nc1cccc(Oc2nc(Nc3ccc(N4CCC(C)CC4)cc3OC)ncc2Cl)c1 | 9.2% | inactive | 20.9 | 
14 | CCC(=O)Nc1cccc(Oc2nc(Nc3ccc(N4CCCC4)cc3OC)ncc2Cl)c1 | 25.8% | inactive | 18.5 | 
15 | CCC(=O)Nc1cccc(Oc2nc(Nc3ccc(N4CCN(C)CC4)cc3Cl)ncc2Cl)c1 | 71.5% | 69.1% | 34.8 | 
16 | Cc1nc(Nc2cnn(C3CCNCC3)c2)nc2c1N(C)C(=O)c1cc3ccccc3cc1N2C | 78.3% | 15.6% | 38.6 | 
17 | CCC(=O)Nc1cccc(Oc2nc(Nc3ccc(N4CCC(C)CC4)cc3)ncc2Cl)c1 | 13.4% | 24.8% | 44.2 | 
18 | CCC(=O)Nc1cccc(Oc2nc(Nc3ccc(N4CCC(OC)CC4)cc3)ncc2Cl)c1 | 86.5% | 53.4% | 48.7 | 
19 | CCC(=O)Nc1cccc(Oc2ccnc(Nc3ccc(N4CCN(C)CC4)cc3)n2)c1 | 85.6% | 48.8% | 24 | 
20 | CCC(=O)Nc1cccc(Oc2nc(Nc3ccc(N(CC)CC)cc3OC)ncc2Cl)c1 | 10.8% | inactive | 8.69 | 
